Only some compounds are listed: those with a hit (about 3.5% of all), similar ones and a draw of the others.
MrgX1 PAM = positive allosteric modulators of MrgX1, primary screen, HEK293 cells, Fluo-4 calcium flux; FDSS; stronger effect = higher value; B-score at 10 µM; 310,000 tested, 0.63% active;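 active means plate-corrected calcium response at least 3 library SD above typical, normal starting fluorescence, not activating the receptor alone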;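 further: compound read alongside a low EC10 to EC30 dose of BAM8-22 agonist; peak minus trough fluorescence over baseline measured at the second addition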
Target sequence (Q96LB2 whole entry, looked up): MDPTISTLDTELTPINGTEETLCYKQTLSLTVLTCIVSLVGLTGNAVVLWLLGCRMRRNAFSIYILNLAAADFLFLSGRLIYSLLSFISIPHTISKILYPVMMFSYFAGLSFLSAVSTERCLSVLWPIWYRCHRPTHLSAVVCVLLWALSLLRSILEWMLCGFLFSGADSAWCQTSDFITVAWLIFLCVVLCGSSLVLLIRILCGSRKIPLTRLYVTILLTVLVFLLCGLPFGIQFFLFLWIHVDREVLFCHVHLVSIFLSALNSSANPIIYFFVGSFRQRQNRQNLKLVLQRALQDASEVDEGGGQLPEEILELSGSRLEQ
RGS4 block = RGS4 inhibitors, primary screen, cell-based, HEK293 M3R inducible RGS4, calcium flux. AID 463165, 2010. 310,000 tested, 0.45% active. B-score at 10 µM. Fluo-4 calcium flux; stronger effect = higher value; triggered by carbachol at its EC20;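 active means B-score, a plate-corrected calcium signal, over three deviations above library mean, with baseline fluorescence within five deviations of library mean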;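 further: RGS4 expression induced by doxycycline in cells with stable M3 receptor; B-score is computed from the integrated fluorescence ratio over baseline after carbachol; higher B-score means a larger calcium signal and so more RGS4 inhibition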
Target sequence (P49798 whole entry, looked up): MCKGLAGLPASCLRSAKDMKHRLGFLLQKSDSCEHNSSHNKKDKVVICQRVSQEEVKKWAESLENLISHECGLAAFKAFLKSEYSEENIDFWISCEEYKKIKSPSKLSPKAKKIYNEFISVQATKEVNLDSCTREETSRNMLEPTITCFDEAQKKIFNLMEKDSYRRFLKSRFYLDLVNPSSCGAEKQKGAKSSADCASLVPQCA
MrgX1 ag = agonists of human MrgX1 receptor, primary screen, HEK293 cells, Fluo-4 calcium flux; 310,000 tested, 0.44% active; Fluo-4 calcium fluorescence, agonist mode; stronger effect = higher value; Mas-related G-protein coupled receptor member X1 (Homo sapiens), Q96LB2; B-score at 10 µM;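 active means calcium response B-score plate-corrected fluorescence ratio at least 3 library SD, with starting fluorescence B-score inside 5 SD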
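times = overnight plating, then 30 min 37 °C plus 30 min room-temperature dye loading | assay system = stable human MrgX1 HEK293 cell line | input = fifteen thousand cells per well | signal = kinetic calcium dye fluorescence, Fluo-4 NW | dosing = compound delivered in addition one of three | read-out = B-scored fluorescence response ratio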
MrgX1 antag = antagonists of human MrgX1 receptor, primary screen, HEK293 cells, Fluo-4 calcium flux | Mas-related G-protein coupled receptor member X1 (Homo sapiens), Q96LB2 | BAM8-22 antagonism; stronger effect = lower value | B-score at 10 µM | 310,000 tested, 1.3% active;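 active means calcium-response B-score plate-corrected more than 3 library SD below zero, starting fluorescence within 5 deviations, no agonist response on first addition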;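 further: peak minus trough fluorescence over baseline after final BAM8-22 challenge near maximal dose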
RGS4 pot = RGS4 potentiators or activators, primary screen, cell-based, HEK293 M3R inducible RGS4, calcium flux. 310,000 tested, 0.92% active. carbachol calcium flux Fluo4; stronger effect = lower value. B-score at 10 µM;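 active means B-score of the integrated calcium signal more than 4 SD below the library mean, with starting fluorescence not abnormally high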;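 further: negative B-score means reduced calcium response which marks RGS4 activation or potentiation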
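test system = M3R-expressing HEK293 line, RGS4 induced by doxycycline | probe or stimulus = carbachol at ECmax as muscarinic agonist stimulus | timing = dye loading 30 min 37 °C, buffer rest 30 min RT | signal = calcium dye Fluo4 fluorescence | evaluation = B score from integrated fluorescence ratio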
MrgX1 ag confirm = MrgX1 receptor agonists, duplicate retest, confirmation, HEK293 cells, Fluo-4 calcium flux; shares compounds with MrgX1 ag; AID 602412, 2012; Fluo-4 calcium fluorescence, FDSS; 600 tested, 78% active; activation, % at 10 µM;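 active means calcium signal rise, corrected for plate position, at least 3 library SD high, with starting brightness within 5 such deviations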; further: reference of the scale not given here
MrgX1 allo conf = MrgX1 positive allosteric modulators, duplicate retest, confirmation, HEK293 cells, Fluo-4 calcium flux | activation (ratio percentage), % at 10 µM | 1,200 tested, 13% active | Fluo-4 calcium fluorescence, FDSS | shares compounds with MrgX1 PAM;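 active means ratio at least 3 SD above the weak peptide control, stable starting fluorescence, no direct agonism earlier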;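 further: compound followed by low BAM8-22 agonist challenge near EC20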
HEK293 Ca flux = nonspecific calcium signal in parental HEK293, confirmation, counter-screen for MrgX1 antagonist project, parental HEK293 cells, Fluo-4 calcium flux. AID 624111, 2012. fluorescence ratio F(max-min)/F0 at 10 µM. 4,000 tested, 2% active. Fluo-4 calcium fluorescence, FDSS. shares compounds with MrgX1 antag;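 active means duplicate-averaged calcium fluorescence ratio at least three times the standard deviation of buffer wells, a nonspecific response in parental cells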
HEK293 Ca counter = calcium response in parental HEK293 cells, primary screen, counter-screen for MrgX1 allosteric activator project, cell-based, Fluo-4 calcium flux, duplicate; fluorescence ratio F(max-min)/F0 at 10 µM; 4,000 tested, 0.4% active; shares compounds with MrgX1 antag; Fluo-4 fluorescence ratio; stronger effect = higher value;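 active means calcium fluorescence ratio, averaged over duplicates, at least 3 SD of the buffer-well ratio, meaning a nonspecific response in receptor-free cells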;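 further: untransfected parental HEK293 lacking MrgX1 used as counterscreen for MrgX1 allosteric activators; fluorescence change taken during the second addition on a kinetic imager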
HEK293 Ca cntr2 = calcium response in parental HEK293 cells, primary screen, counter-screen for MrgX1 agonist project, cell-based, Fluo-4 calcium flux, duplicate, agonist mode. 4,000 tested, 8.7% active. Fluo-4 calcium fluorescence (FDSS); stronger effect = higher value. fluorescence ratio F(max-min)/F0 at 10 µM. shares compounds with MrgX1 antag;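 active means calcium fluorescence ratio at least three times the spread of buffer wells, meaning a non-specific response in parental cells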
Numbers stand for hits.

Results for Cn1c(=O)c2cc(S(=O)(=O)NC(C(=O)NCc3cccnc3)c3ccccc3)ccc2n(C)c1=O (stereo not given) ?
MrgX1 PAM: inactive; RGS4 block: inactive; MrgX1 ag: inactive; MrgX1 antag: inactive; RGS4 pot: inactive

How did Cc1cc(C(=O)CCl)c(C)n1Cc1ccco1 do in these assays?
MrgX1 PAM: 7; RGS4 block: inactive; MrgX1 ag: inactive; MrgX1 antag: inactive; RGS4 pot: inactive; MrgX1 allo conf: inactive; HEK293 Ca flux: inactive; HEK293 Ca counter: inactive; HEK293 Ca cntr2: inactive

Results for C[C@]1(C(=O)NCc2cc(F)cc(C(F)(F)F)c2)C=C[C@@H](Cc2ccccc2)N1C(=O)c1ccccc1 ?
MrgX1 PAM: inactive; RGS4 block: inactive; MrgX1 ag: inactive; MrgX1 antag: inactive; RGS4 pot: inactive

Results for CCOC(=O)C1(CCOc2ccccc2)CCN(Cc2ccc(-n3cccn3)cc2)CC1 ?
MrgX1 PAM: inactive; RGS4 block: inactive; MrgX1 ag: inactive; MrgX1 antag: inactive; RGS4 pot: inactive

What do the screens show for `Cn1cc([N+](=O)[O-])c(C(=O)n2cccn2)n1`?
MrgX1 PAM: inactive; RGS4 block: inactive; MrgX1 ag: inactive; MrgX1 antag: inactive; RGS4 pot: inactive

How did COc1cccc(NC(=O)c2ccccc2Br)c1 do in these assays?
MrgX1 PAM: inactive; RGS4 block: inactive; MrgX1 ag: inactive; MrgX1 antag: inactive; RGS4 pot: inactive

What do the screens show for `O=C(C1CCN(C2CCN(CC3CC=CCC3)CC2)CC1)N1CCOCC1` (stereo not given)?
MrgX1 PAM: inactive; RGS4 block: inactive; MrgX1 ag: inactive; MrgX1 antag: inactive; RGS4 pot: inactive

What do the screens show for `O=C(Nc1nc(-c2cccs2)c(C(=O)C(F)(F)F)s1)c1ccco1`?
MrgX1 PAM: 7.6; RGS4 block: inactive; MrgX1 ag: inactive; MrgX1 antag: inactive; RGS4 pot: inactive; MrgX1 allo conf: inactive; HEK293 Ca flux: inactive; HEK293 Ca counter: inactive; HEK293 Ca cntr2: inactive

Results for Cc1ccnc2c(N3C(=O)C4C5C=CC(C5)C4(C)C3=O)cccc12 (stereo not given) ?
MrgX1 PAM: inactive; RGS4 block: inactive; MrgX1 ag: inactive; MrgX1 antag: inactive; RGS4 pot: inactive

Results for O=C(Cn1cc2c(n1)CCCC2)Nc1ccccc1Cl ?
MrgX1 PAM: 13; RGS4 block: inactive; MrgX1 ag: inactive; MrgX1 antag: inactive; RGS4 pot: inactive; MrgX1 allo conf: inactive; HEK293 Ca flux: inactive; HEK293 Ca counter: inactive; HEK293 Ca cntr2: 86

How did O=c1[nH]c2ccc(Br)cc2c(-c2ccccc2)c1N1CCOCC1 do in these assays?
MrgX1 PAM: inactive; RGS4 block: inactive; MrgX1 ag: inactive; MrgX1 antag: inactive; RGS4 pot: inactive

Results for COc1ccccc1-n1c(-c2ccc(Cl)cc2)c[nH]c1=S ?
MrgX1 PAM: 7.48; RGS4 block: inactive; MrgX1 ag: inactive; MrgX1 antag: inactive; RGS4 pot: inactive; MrgX1 allo conf: inactive; HEK293 Ca flux: inactive; HEK293 Ca counter: inactive; HEK293 Ca cntr2: inactive

Results for O=C(O)CN1CCCCC1 ?
MrgX1 PAM: 9.7; RGS4 block: inactive; MrgX1 ag: inactive; MrgX1 antag: inactive; RGS4 pot: inactive; MrgX1 allo conf: inactive; HEK293 Ca flux: inactive; HEK293 Ca counter: inactive; HEK293 Ca cntr2: inactive

How did O=C(c1ccc(COc2ccc3c(c2)CCC3)o1)N1CCN(c2ccccc2)CC1 do in these assays?
MrgX1 PAM: 7.7; RGS4 block: inactive; MrgX1 ag: inactive; MrgX1 antag: inactive; RGS4 pot: inactive; MrgX1 allo conf: inactive; HEK293 Ca flux: inactive; HEK293 Ca counter: inactive; HEK293 Ca cntr2: inactive

Results for Nc1nc(Cl)cc(Sc2ccc(F)cc2)n1 ?
MrgX1 PAM: 6.7; RGS4 block: inactive; MrgX1 ag: inactive; MrgX1 antag: inactive; RGS4 pot: inactive; MrgX1 allo conf: inactive; HEK293 Ca flux: inactive; HEK293 Ca counter: inactive; HEK293 Ca cntr2: inactive

How did COc1ccc(OC)c(Nc2nc(N)nc(CSc3nnc(N)s3)n2)c1 do in these assays?
MrgX1 PAM: inactive; RGS4 block: inactive; MrgX1 ag: inactive; MrgX1 antag: inactive; RGS4 pot: inactive

Results for Cc1c(/C=N\NC(=O)C2COc3ccc(C(C)(C)C)cc3O2)c2ccccc2n1C (stereo not given) ?
MrgX1 PAM: inactive; RGS4 block: inactive; MrgX1 ag: inactive; MrgX1 antag: inactive; RGS4 pot: inactive

How did O=C(Cn1cc2c(n1)CCCCC2)Nc1ccccc1Cl do in these assays?
MrgX1 PAM: 8; RGS4 block: inactive; MrgX1 ag: inactive; MrgX1 antag: inactive; RGS4 pot: inactive; MrgX1 allo conf: inactive; HEK293 Ca flux: inactive; HEK293 Ca counter: inactive; HEK293 Ca cntr2: inactive

What do the screens show for `O=C(NC(=S)NNC(=O)c1ccccc1O)c1cccs1`?
MrgX1 PAM: inactive; RGS4 block: inactive; MrgX1 ag: 132; MrgX1 antag: inactive; RGS4 pot: inactive; MrgX1 ag confirm: 358%; HEK293 Ca flux: inactive; HEK293 Ca counter: inactive; HEK293 Ca cntr2: 71

What do the screens show for `O=C1CC2(CCN(C(=O)c3ccc(F)cc3)CC2)Oc2ccccc21`?
MrgX1 PAM: inactive; RGS4 block: inactive; MrgX1 ag: inactive; MrgX1 antag: inactive; RGS4 pot: inactive

Results for COc1c(Cl)cccc1-c1cn2ccc(C)cc2n1 ?
MrgX1 PAM: 14.8; RGS4 block: inactive; MrgX1 ag: inactive; MrgX1 antag: inactive; RGS4 pot: inactive; MrgX1 allo conf: inactive; HEK293 Ca flux: inactive; HEK293 Ca counter: inactive; HEK293 Ca cntr2: inactive

Results for COc1ccc(/C=C(\NC(=O)c2ccccc2)C(=O)OCC2CCCN3CCCCC23)cc1OC (stereo not given) ?
MrgX1 PAM: inactive; RGS4 block: inactive; MrgX1 ag: inactive; MrgX1 antag: inactive; RGS4 pot: inactive
